Measured values pooled from the literature.
Each line is one published result; the experiments were not run side by side.
Read-out: metabolic stability
Species: human

Cc1cnc(Nc2ccc(C(=O)NC3CCNCC3)c(F)c2)nc1Nc1cc(NS(=O)(=O)C(C)(C)C)cc(C(=O)NCCOCCOCCOCCC(=O)N2CCC(NC(=O)c3ccc(Nc4ncc(C)c(Nc5ccc(Cl)c(NS(=O)(=O)C(C)(C)C)c5)n4)cc3F)CC2)c1  half-life (liver microsomes): 8.2 min
O=C(O)Cc1ccccc1Nc1c(Cl)cccc1Cl  half-life (hepatocytes; 1 µM): 18.4 min
CCOC(=O)NS(=O)(=O)c1sc(CC(C)C)cc1-c1ccc2c(c1)CN(C)C(=O)C2  half-life (liver microsomes; 1 µM; pH 7.4): 7.8 min
COc1ccc(-c2ocnc2C(=O)NCCCn2cncn2)cc1Cl  half-life (liver microsomes): 78.7 min
O=C1CCN(C(=O)Nc2ccc(F)c(C(F)F)c2)[C@@H]2CCCC[C@H]12  half-life (liver microsomes): > 56 min
CCCCOC(=O)NS(=O)(=O)c1sc(CC(C)C)cc1-c1ccc2c(c1)CN(C(C)=O)C2  half-life (liver microsomes; 1 µM; pH 7.4): 2.4 min
CC(C)(C)C[C@@H]1N[C@@H](C(=O)N[C@H]2C[C@@](C)(O)C2)[C@H](c2cccc(Cl)c2F)[C@]12C(=O)Nc1cc(Cl)ccc12  half-life (liver microsomes): > 60 min
CCN(CC)CCNC(=O)c1c(C)[nH]c(/C=C2\C(=O)Nc3ccc(F)cc32)c1C  half-life (liver microsomes; 1 µM; pH 7.4): 37.4 min
COc1ccc([C@@H]2Sc3ccccc3N(CCN(C)C)C(=O)[C@@H]2OC(C)=O)cc1  half-life (hepatocytes; 1 µM): 91.8 min
O=C(CC1Cc2ccccc2C1)N[C@H](CN1CCCC1)[C@H](O)c1ccc(OC(F)(F)F)cc1  half-life (liver microsomes; 1 µM; pH 7.4): 84 min
O=C(N[C@H](Cc1c[nH]c2ccccc12)C(=O)Nc1ccncc1)c1ccc(-c2cccc(F)c2)cc1F  half-life (liver microsomes): 18 min
COc1ccc2cc(C(=O)Nc3ccc4c(c3)CN(C3CCC(=O)NC3=O)C4=O)ccc2c1 (stereo not shown)  half-life (liver microsomes; 2 µM; 1 h): 3.8 min
CCCN(C)Cc1cc(-c2[nH]c3cccc(F)c3c(=O)c2C)ccc1Cc1ccc(OC(F)(F)F)cc1  half-life (liver microsomes): 1.67 min
C[C@H](CCCOc1cccc(CO)c1)[C@H]1CC[C@H]2[C@@H]3CC=C4C[C@@H](O)CC[C@]4(C)[C@H]3CC[C@]12C  half-life (liver microsomes; 1 µM; pH 7.4): 330 min
O=S(=O)(Nc1cccc(-c2nnn[nH]2)c1)c1ccc(Cl)c2nonc12  half-life (liver microsomes): 200 min
CCCCOC(=O)NS(=O)(=O)c1sc(CC(C)C)cc1-c1ccc2c(c1)CN(C(C)=O)CC2  half-life (liver microsomes; 1 µM; pH 7.4): 5.4 min
O=S(=O)(Nc1cccc(-c2nnn[nH]2)c1)c1cc(Cl)c(Cl)cc1Cl  half-life (liver microsomes): 88 min
O=C(OC(C(F)(F)F)C(F)(F)F)N1Cc2ccc(OCCN3CCOCC3)cc2C1  half-life (liver microsomes): 40 min
CN1CCN(C(c2ccccc2)c2ccc(Cl)cc2)CC1 (racemic)  half-life (liver microsomes): > 100 min
CC[C@@H]1C=CC(=O)O[C@@H]1C[C@@H](OC)[C@H](C)[C@H](OC)[C@@H](C)Cc1ccc(F)cc1  half-life (liver microsomes): < 2.3 min
Cc1cccc(-n2ncc(Cl)c(Cl)c2=O)c1  half-life (liver microsomes): 6.6 min
CCS(=O)(=O)Nc1cccc(-c2cn(C)c(=O)c3ccccc23)c1  half-life (liver microsomes): 315 min
CCOC(=O)NS(=O)(=O)c1sc(CC(C)C)cc1-c1ccc2c(c1)CN(C(=O)OCC)C2  half-life (liver microsomes; 1 µM; pH 7.4): 2.3 min
C/C=C/C[C@H](C)[C@@H](OC)[C@@H](C)[C@H](O)C[C@H]1OC(=O)C=C[C@H]1CC  half-life (liver microsomes): 6.7 min
CCOc1ccc2ccc(=O)oc2c1  half-life (liver microsomes; 1 µM; pH 7.4): 10 min
CC[C@@H]1C=CC(=O)O[C@@H]1C[C@@H](O)[C@H](C)[C@H](OC)[C@@H](C)Cc1ccc(F)cc1  half-life (liver microsomes): 3.3 min
CC(C)(C)c1ccc(O)c(CN(Cc2cc(C(C)(C)C)ccc2O)C2CCC(NC(N)=O)CC2)c1 (stereo not shown)  half-life (liver microsomes; 1 µM; pH 7.4): 39.8 min
COc1ccc(CNc2c(CO)cnc3c(C4CC4)cc(C#N)cc23)cc1Cl  half-life (liver microsomes): 19.5 min
